The source made the active and inactive calls. No cut-off for these calls is given here.
What was measured:
[1] = target: Histone deacetylase 2 (Homo sapiens, UniProt Q92769); assay: Inhibition of full length recombinant human C-terminal GST-tagged HDAC2 expressed in baculovirus-infected insect cells using RHKK(Ac)AMC as substrate after 60 mins by fluorimeter
[2] = target: T1, Protein deacetylase HDAC6 (Homo sapiens, UniProt Q9UBN7); assay: Inhibition of full length recombinant human N-terminal GST-tagged HDAC6 expressed in baculovirus-infected Sf9 insect cells using RHKK(Ac)AMC as substrate after 90 mins by fluorimeter
T1 sequence (Q9UBN7 whole entry): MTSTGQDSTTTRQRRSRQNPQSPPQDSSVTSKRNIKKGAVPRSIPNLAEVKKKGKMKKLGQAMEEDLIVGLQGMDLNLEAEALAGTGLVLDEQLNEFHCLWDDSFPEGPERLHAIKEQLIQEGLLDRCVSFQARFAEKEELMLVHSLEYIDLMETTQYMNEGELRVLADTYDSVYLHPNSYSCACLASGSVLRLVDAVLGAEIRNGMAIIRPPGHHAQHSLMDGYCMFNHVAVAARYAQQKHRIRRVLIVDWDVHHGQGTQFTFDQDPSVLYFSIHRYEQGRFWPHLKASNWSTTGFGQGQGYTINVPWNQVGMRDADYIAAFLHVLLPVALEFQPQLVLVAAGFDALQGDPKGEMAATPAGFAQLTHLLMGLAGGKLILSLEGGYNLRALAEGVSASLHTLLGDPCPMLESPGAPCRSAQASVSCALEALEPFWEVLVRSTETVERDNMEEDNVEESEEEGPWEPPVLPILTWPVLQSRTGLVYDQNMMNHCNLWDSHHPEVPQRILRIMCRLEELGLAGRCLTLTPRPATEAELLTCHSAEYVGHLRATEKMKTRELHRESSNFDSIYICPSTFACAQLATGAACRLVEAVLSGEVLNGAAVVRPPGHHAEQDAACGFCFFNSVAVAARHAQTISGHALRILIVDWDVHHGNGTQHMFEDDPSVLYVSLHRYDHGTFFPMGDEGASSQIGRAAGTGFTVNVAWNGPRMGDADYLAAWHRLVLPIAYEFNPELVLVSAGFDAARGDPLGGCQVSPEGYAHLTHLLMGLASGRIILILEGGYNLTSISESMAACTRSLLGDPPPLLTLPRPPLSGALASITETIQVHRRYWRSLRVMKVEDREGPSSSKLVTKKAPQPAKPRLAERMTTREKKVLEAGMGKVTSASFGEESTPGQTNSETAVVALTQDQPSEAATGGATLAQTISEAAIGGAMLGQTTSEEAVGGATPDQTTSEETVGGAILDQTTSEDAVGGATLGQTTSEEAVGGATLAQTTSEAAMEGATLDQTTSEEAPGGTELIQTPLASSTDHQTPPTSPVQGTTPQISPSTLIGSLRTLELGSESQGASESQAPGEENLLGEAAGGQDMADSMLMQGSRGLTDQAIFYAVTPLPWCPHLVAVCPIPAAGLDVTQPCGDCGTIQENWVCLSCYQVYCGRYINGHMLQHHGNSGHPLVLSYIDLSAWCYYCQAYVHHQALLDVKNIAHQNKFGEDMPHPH

[3] = target: T2, Histone deacetylase 8 (Homo sapiens, UniProt Q9BY41); assay: Inhibition of recombinant human C-terminal His-tagged HDAC8 (1 to 377 residues) expressed in baculovirus-infected insect cells using RHK(Ac)K(Ac)AMC as substrate after 60 mins by fluorimeter
T2 sequence (Q9BY41 whole entry): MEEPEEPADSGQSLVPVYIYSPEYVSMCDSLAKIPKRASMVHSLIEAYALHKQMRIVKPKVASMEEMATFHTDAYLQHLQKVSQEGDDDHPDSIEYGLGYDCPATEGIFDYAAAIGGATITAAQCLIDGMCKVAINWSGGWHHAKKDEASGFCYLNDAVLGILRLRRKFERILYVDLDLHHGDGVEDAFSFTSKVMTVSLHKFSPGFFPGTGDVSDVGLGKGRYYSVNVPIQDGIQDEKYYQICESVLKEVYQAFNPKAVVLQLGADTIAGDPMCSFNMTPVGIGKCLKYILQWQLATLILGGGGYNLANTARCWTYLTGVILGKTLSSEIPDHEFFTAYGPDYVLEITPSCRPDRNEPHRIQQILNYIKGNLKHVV

[4] = target: T3, Protein deacetylase HDAC6 (Homo sapiens) (UniProt Q9UBN7); assay: Inhibition of HDAC6 in human MV4-11 cells assessed as induction of alpha-tubulin hyperacetylation after 24 hrs by Western blot method; assay type: cell-based
T3 sequence (whole entry): T1 sequence (Q9UBN7 whole entry)
Outline: (§1)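 MV4-11 cells were exposed to the inhibitor, from 5 nM to 10 µM for 24 h or at 50 nM for 10 min to 48 h. Lysates were immunoblotted for acetylated tubulin, acetylated histone H3 and HDAC6. Acetyl-tubulin was quantified by densitometry normalised to HSP90. MS-275 at 5 µM for 24 h was the comparator. Blots are representative of at least two independent experiments.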

[5] = system: MV4-11; assay: Cell cycle arrest in human MV4-11 cells assessed as accumulation at sub-G1 phase at 30 to 50 nM after 24 hrs by propidium iodide staining-based flow cytometric method; assay type: functional
Outline: (§2)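 Cells were stained with propidium iodide and analysed by flow cytometry for cell-cycle distribution and the subG1 fraction (fragmented DNA). Representative of at least two independent experiments.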

[6] = system: Mus musculus; assay: Antiarthritic activity in DBA/1J mouse collagen-induced arthritis model assessed as decrease in clinical scores at 42.3 mg/kg, ip administered every morning for 6 days measured post last dose; assay type: functional, organism-based
Outline: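 Collagen type II-induced arthritis in mice, second experiment, treated at 42.3 mg/kg (equimolar dose) versus vehicle. Clinical arthritis scores were followed from the beginning of treatment.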

[7] = system: Mus musculus; assay: Antiarthritic activity in DBA/1J mouse collagen-induced arthritis model assessed as decrease in ratio of articular bone surface to articular bone volume at 42.3 mg/kg, ip administered every morning for 12 to 14 days measured post last dose by microCT method relative to vehicle-treated control; assay type: functional, organism-based
[8] = system: Mus musculus; assay: Antiarthritic activity in DBA/1J mouse collagen-induced arthritis model assessed as reduction of articular bone erosion in arthritic hind paw at 42.3 mg/kg, ip administered every morning for 12 to 14 days measured post last dose by microCT method relative to vehicle-treated control; assay type: functional, organism-based
[9] = system: Mus musculus; assay: Toxicity in DBA/1J mouse collagen-induced arthritis model assessed as effect on red blood cell count at 42.3 mg/kg, ip administered every morning for 12 to 14 days measured post last dose relative to vehicle-treated control; assay type: organism-based; conditions: in vivo
[10] = system: Mus musculus; assay: Toxicity in DBA/1J mouse collagen-induced arthritis model assessed as effect on white blood cell count at 42.3 mg/kg, ip administered every morning for 12 to 14 days measured post last dose relative to vehicle-treated control; assay type: organism-based; conditions: in vivo
[11] = system: Mus musculus; assay: Toxicity in DBA/1J mouse collagen-induced arthritis model assessed as effect on hemoglobin concentration at 42.3 mg/kg, ip administered every morning for 12 to 14 days measured post last dose relative to vehicle-treated control; assay type: organism-based; conditions: in vivo
[12] = organism: Homo sapiens; assay: Selectivity ratio of Ki for recombinant human C-terminal GST-tagged HDAC2 to Ki for full length recombinant human N-terminal GST-tagged HDAC6
Outline: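 Recombinant human HDAC2 and HDAC6 enzymes, fluorescence-based activity assay. […] IC50s were curve-fitted from duplicate determinations. Ki was calculated from IC50 by the Cheng–Prusoff equation, and the ratio was taken from these Ki values. TSA served as internal standard.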

[13] = Inhibition of class 1 HDAC in human MV4-11 cells assessed as induction of histone hyperacetylation at 5 uM after 24 hrs by Western blot method; assay type: cell-based; outline: as §1
[14] = system: MV4-11; assay: Cell cycle arrest in human MV4-11 cells assessed as accumulation at sub-G1 phase at 5 uM after 24 hrs by propidium iodide staining-based flow cytometric method; assay type: functional; outline: as §2
[15] = system: HEL; assay: Cell cycle arrest in human HEL cells at 5 uM after 24 hrs by propidium iodide staining-based flow cytometric method; assay type: functional
[16] = system: Jurkat; assay: Cell cycle arrest in human Jurkat cells at 5 uM after 24 hrs by propidium iodide staining-based flow cytometric method; assay type: functional
[17] = system: PBMC; assay: Induction of apoptosis in human PBMC at 5 uM after 24 hrs by Annexin V/propidium iodide staining-based flow cytometric method; assay type: cell-based

Sequence of Histone deacetylase 2 (Q92769 whole entry): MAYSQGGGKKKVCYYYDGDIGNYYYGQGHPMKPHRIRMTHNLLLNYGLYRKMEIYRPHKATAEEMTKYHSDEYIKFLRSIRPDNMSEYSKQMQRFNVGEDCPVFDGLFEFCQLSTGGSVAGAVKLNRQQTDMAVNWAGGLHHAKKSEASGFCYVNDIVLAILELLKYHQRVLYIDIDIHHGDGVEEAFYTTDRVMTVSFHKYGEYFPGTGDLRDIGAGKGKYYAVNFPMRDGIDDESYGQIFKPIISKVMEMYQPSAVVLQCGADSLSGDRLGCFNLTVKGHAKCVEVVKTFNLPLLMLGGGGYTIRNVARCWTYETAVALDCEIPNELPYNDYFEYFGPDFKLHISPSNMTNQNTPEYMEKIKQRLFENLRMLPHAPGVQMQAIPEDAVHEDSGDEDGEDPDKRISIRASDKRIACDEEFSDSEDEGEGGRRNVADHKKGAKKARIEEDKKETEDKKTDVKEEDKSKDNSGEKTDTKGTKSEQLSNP

Ki [1] [nM] | Ki [2] [nM] | Ki [3] [nM] | alpha-tubulin hyperacetylation (active/not active) [4] | Structure (SMILES) | further results
70.8 | 0.32 | 93.3 | Active | COc1ccc2c3c(n(Cc4ccc(C(=O)NO)cc4)c2c1)CN1CC3C(=O)N(C)C1=O (centres undefined) | 
 | 0.08 |  |  | CN1C(=O)C2CN(Cc3c2c2cc(OCc4ccccc4)ccc2n3Cc2ccc(C(=O)NO)cc2)C1=O (centres undefined) | 
768 | 72.2 | 13.1 |  | CN1C(=O)C2CN(Cc3c2c2ccccc2n3Cc2cccc(/C=C/C(=O)NO)c2)C1=O (centres undefined) | 
370 | 0.16 | 299 | inactive | COc1ccc2c(c1)c1c(n2Cc2ccc(C(=O)NO)cc2)CN2CC1C(=O)N(C)C2 (centres undefined) | 
 | 0.42 |  |  | CN1C(=O)C2CN(Cc3c2c2cc(O)ccc2n3Cc2ccc(C(=O)NO)cc2)C1=O (centres undefined) | 
484 | 0.51 | 528 | Active | CN1CC2CN(Cc3c2c2ccccc2n3Cc2ccc(C(=O)NO)cc2)C1=O (centres undefined) | 
5200 | 0.7 | 999 |  | CN1C(=O)[C@@H]2CN(Cc3c2c2ccccc2n3Cc2ccc(C(=O)NO)cc2)C1=O | 
234 | 14.1 | 720 |  | O=C(/C=C/c1ccc(Cn2c3c(c4ccccc42)CCN2C(=O)CCCC32)cc1)NO (centres undefined) | 
469 | 0.45 | 40.4 | inactive | CN1C(=O)C2CN(Cc3c2c2ccccc2n3Cc2ccc(C(=O)NO)cc2)C1=S (centres undefined) | 
995 | 1.86 | 761 |  | CN1C(=O)C2c3c(n(Cc4ccc(C(=O)NO)cc4)c4ccccc34)CCN2C1=O (centres undefined) | 
 |  |  |  | Cc1[nH]c2ccccc2c1CCNCc1ccc(/C=C/C(=O)NO)cc1 | Activity [5]: Active
 | 1.78 |  |  | CN1C(=O)C2CN(Cc3c2c2ccc4ccccc4c2n3Cc2ccc(C(=O)NO)cc2)C1=O (centres undefined) | 
943 | 0.88 | 701 | Active | CN1C(=O)N2Cc3c(c4ccccc4n3Cc3ccc(C(=O)NO)cc3)C(C2)C1=S (centres undefined) | 
313 | 0.48 | 721 |  | CN1C(=O)C2CN(Cc3c2c2cc(OCCN4CCOCC4)ccc2n3Cc2ccc(C(=O)NO)cc2)C1=O.Cl (centres undefined) | Activity [6]: Active; Activity [7]: Active; Activity [8]: Active; Activity [9]: Non-Toxic; Activity [10]: Non-Toxic; Activity [11]: Non-Toxic
66.5 | 4.15 | 205 |  | CN1C(=O)C2CN(Cc3c2c2ccccc2n3Cc2ccc(/C=C/C(=O)NO)cc2)C1=O (centres undefined) | 
6100 | 6.51 | 1540 |  | O=C(NO)c1ccc(Cn2c3c(c4ccccc42)C2CCN(C3)C2)cc1 (centres undefined) | Ratio Ki [12]: 940
310 | 0.15 | 124 | Active | COc1ccc2c(c1)c1c(n2Cc2ccc(C(=O)NO)cc2)CN2CC1C(=O)N(C)C2=O (centres undefined) | 
7240 | 30.2 | 1680 |  | O=C(NO)c1ccc(Cn2c3c(c4ccccc42)CCN2C(=O)CCCC32)cc1 (centres undefined) | 
3200 | 2.01 | 294 |  | CN1C(=O)[C@H]2CN(Cc3c2c2ccccc2n3Cc2ccc(C(=O)NO)cc2)C1=O | 
 |  |  |  | Nc1ccccc1NC(=O)c1ccc(CNC(=O)OCc2cccnc2)cc1 [ENTINOSTAT] | inhibition (INH) [13]: Active; Activity [14]: Active; Activity [15]: Active; Activity [16]: Active; Activity [17]: Toxic
1360 | 0.23 | 427 | inactive | CN1CN2Cc3c(c4ccccc4n3Cc3ccc(C(=O)NO)cc3)C(C2)C1=O (centres undefined) | 
> 10000 | > 20000 | > 40000 |  | CN1C(=O)C2CN(Cc3c2c2ccccc2n3Cc2ccc(C(=O)O)cc2)C1=O (centres undefined) | 
